Test results from PubChem BioAssay AID624105 (Broad Institute, 2012).
Activity calls are given as the source filed them.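 Rule for the calls: active = growth reading drops at least 35% at both 405 and 600 nm in duplicate, reached below 10 µM; inactive = the rest, including effects in the opposite direction.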

Tested on: not listed separately
Experiment: efflux-deficient P. aeruginosa growth delay, iron chelation, dose response, PAK mexAB-OprM pump mutant, OD600, dry powder (AID 624105)
Conditions: P. aeruginosa PAK mexAB-oprM +EDDHA growth, OD600, 28 h; at 100 µM (top of the series)
Summary of the method: (§1)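 Material: Pseudomonas aeruginosa PAK strain lacking the mexAB-oprM efflux pump; times: 28 h exposure, 30 °C; compound: 15 nM to 100 µM final; medium: succinate M9, pH 7.0, with 2 µM EDDHA iron chelator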

For `COCCOCCC(C#N)c1ccc(Cl)cc1` (centres undefined), which growth change, negative = inhibition is on record?
The growth change, negative = inhibition was -6.59% (inactive).

For `CN(C)CCCC(C#N)c1ccc(Cl)cc1` (centres undefined), which growth change, negative = inhibition is on record?
The growth change, negative = inhibition was -3.26% (inactive).

For `N#CC(c1ccc(C(F)(F)F)c(Cl)n1)c1ccccc1OC(F)(F)F` (centres undefined), which growth change, negative = inhibition is on record?
The growth change, negative = inhibition was -14.9% (inactive).

With `CCCCC(C#N)c1ccccn1` (centres undefined) as the compound, how does the growth change, negative = inhibition read?
The growth change, negative = inhibition was -13.4% (inactive).

Which growth change, negative = inhibition does the source give for `Clc1ccc(C(c2cccc(Cl)n2)c2nn[nH]n2)cc1` (centres undefined) here?
The growth change, negative = inhibition was 11.1% (inactive).

Tested on: P. aeruginosa PAK mexAB-oprM +EDDHA growth, OD600, 28 h
Experiment: as above
Conditions: not given
Summary of the method: as §1

Which AC35 does the source give for `N#CC(c1ccc(Cl)cc1)N1CCCC1` (centres undefined) here?
Its AC35 is > 100 µM (inactive).

Which AC35 does the source give for `N#CC(c1ccc(Cl)cc1)c1ncccc1Cl` (centres undefined) here?
The AC35 was 6.05 µM.

For `N#CC(c1ccc(Cl)cc1)c1ccccn1` (centres undefined), which AC35 is on record?
Its AC35 is 31 µM.

With `CCCCC(C#N)c1ccc(F)cn1` (centres undefined) as the compound, how does the AC35 read?
The AC35 was 51.7 µM.

For `N#CC(c1cccc(C(F)(F)F)n1)c1ccc(Cl)cc1F` (centres undefined), which AC35 is on record?
Its AC35 is 8.69 µM.

With `COCCOCCC(C#N)c1ccc(F)cc1` (centres undefined) as the compound, how does the AC35 read?
The AC35 was 51.9 µM.

For `N#CC(c1ccc(Cl)cc1)c1cccc(Cl)n1` (centres undefined), which AC35 is on record?
Its AC35 is 8.36 µM.

For `N#CC(c1ccc(Cl)cc1)c1cccc(C(F)(F)F)n1` (centres undefined), which AC35 is on record?
Its AC35 is 12 µM.

For `N#CC(c1ccc(F)cc1)c1cccc(Cl)n1` (centres undefined), which AC35 is on record?
Its AC35 is 11.5 µM.

With `COCCC(C#N)c1ccc(F)cc1` (centres undefined) as the compound, how does the AC35 read?
Its AC35 is 95.8 µM.

Which AC35 does the source give for `N#Cc1cccc(C(C#N)c2ccc(F)cc2)n1` (centres undefined) here?
Its AC35 is 54.9 µM.

For `N#CC(c1cccc(Cl)n1)c1ccc(Cl)cc1F` (centres undefined), which AC35 is on record?
The AC35 was 7.15 µM.

For `N#CC(c1ccc(F)cc1)c1cccc(C(F)(F)F)n1` (centres undefined), which AC35 is on record?
Its AC35 is 6.72 µM.

Which AC35 does the source give for `CN(C)CCCC(C#N)c1ccc(F)cc1` (centres undefined) here?
Its AC35 is 49.5 µM.
